From ChEMBL document CHEMBL4411337, “2-Aminothiazole Derivatives as Selective Allosteric Modulators of the Protein Kinase CK2. 1. Identification of an Allosteric Binding Site” (J Med Chem, 2019)
Activity calls are given as the source filed them. The rule behind the calls is not given here.

Key:
[1] = target: Casein kinase II alpha/beta (Homo sapiens) (UniProt P67870+P68400); test: Inhibition of recombinant human GST-tagged CK2alpha2/CK2beta2 at 15 uM in presence of ATP by radiometric kinase assay; assay type: protein-complex assay
[2] = target: Muscle, skeletal receptor tyrosine-protein kinase (Homo sapiens) (UniProt O15146); test: Inhibition of MUSK (unknown origin) assessed as residual activity at 50 uM relative to control
Outline: (§1)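 Selectivity profiling against a panel of 44 human kinases. For each kinase, ATP was set to that kinase's Km. Values are residual activity in duplicate assays.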

[3] = target: Homeodomain-interacting protein kinase 2 (Homo sapiens) (UniProt Q9H2X6); test: Inhibition of HIPK2 (unknown origin) assessed as residual activity at 50 uM relative to control; outline: as §1
[4] = target: Serine/threonine-protein kinase STK11 (Homo sapiens) (UniProt Q15831); test: Inhibition of LKB1 (unknown origin) assessed as residual activity at 50 uM relative to control; outline: as §1
[5] = target: RAC-alpha serine/threonine-protein kinase (Homo sapiens) (UniProt P31749); test: Inhibition of PKBalpha (unknown origin) assessed as residual activity at 50 uM relative to control
Outline: (§2)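 Profiling panel of 44 human kinases. ATP set to each kinase's Km. Run in duplicate; duplicates within 15–17% of each other.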

[6] = target: Protein kinase C alpha type (Homo sapiens) (UniProt P17252); test: Inhibition of PKCalpha (unknown origin) assessed as residual activity at 50 uM relative to control; outline: as §2
[7] = target: Mast/stem cell growth factor receptor Kit (Homo sapiens) (UniProt P10721); test: Inhibition of cKIT (unknown origin) assessed as residual activity at 50 uM relative to control; outline: as §2
[8] = target: Insulin receptor (Homo sapiens) (UniProt P06213); test: Inhibition of activated IR (unknown origin) assessed as residual activity at 50 uM relative to control; outline: as §2
[9] = target: Homeodomain-interacting protein kinase 1 (Homo sapiens) (UniProt Q86Z02); test: Inhibition of HIPK1 (unknown origin) assessed as residual activity at 50 uM relative to control; outline: as §1
[10] = target: Rho-associated protein kinase 1 (Homo sapiens) (UniProt Q13464); test: Inhibition of ROCK1 (unknown origin) assessed as residual activity at 50 uM relative to control; outline: as §2
[11] = target: Tyrosine-protein kinase Yes (Homo sapiens) (UniProt P07947); test: Inhibition of YES (unknown origin) assessed as residual activity at 50 uM relative to control; outline: as §2
[12] = target: Serine/threonine-protein kinase PAK 2 (Homo sapiens) (UniProt Q13177); test: Inhibition of PAK2 (unknown origin) assessed as residual activity at 50 uM relative to control; outline: as §1
[13] = target: Tyrosine-protein kinase JAK2 (Homo sapiens) (UniProt O60674); test: Inhibition of JAK2 (unknown origin) assessed as residual activity at 50 uM relative to control; outline: as §1
[14] = target: Aurora kinase A (Homo sapiens) (UniProt O14965); test: Inhibition of aurora A (unknown origin) assessed as residual activity at 50 uM relative to control
Sequence of Aurora kinase A (Homo sapiens) (O14965 whole entry, looked up): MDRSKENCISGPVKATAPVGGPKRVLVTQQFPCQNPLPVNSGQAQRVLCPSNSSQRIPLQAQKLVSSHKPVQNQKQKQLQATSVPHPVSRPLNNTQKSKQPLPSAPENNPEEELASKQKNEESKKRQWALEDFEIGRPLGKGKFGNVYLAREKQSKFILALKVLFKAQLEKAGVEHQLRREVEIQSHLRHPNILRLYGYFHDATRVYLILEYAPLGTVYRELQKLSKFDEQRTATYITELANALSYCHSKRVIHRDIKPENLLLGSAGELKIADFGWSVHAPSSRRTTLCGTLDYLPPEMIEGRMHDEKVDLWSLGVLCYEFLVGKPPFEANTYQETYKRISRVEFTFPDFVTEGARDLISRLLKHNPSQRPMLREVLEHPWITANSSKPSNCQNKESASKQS

Sequence of Tyrosine-protein kinase JAK2 (Homo sapiens) (O60674 whole entry): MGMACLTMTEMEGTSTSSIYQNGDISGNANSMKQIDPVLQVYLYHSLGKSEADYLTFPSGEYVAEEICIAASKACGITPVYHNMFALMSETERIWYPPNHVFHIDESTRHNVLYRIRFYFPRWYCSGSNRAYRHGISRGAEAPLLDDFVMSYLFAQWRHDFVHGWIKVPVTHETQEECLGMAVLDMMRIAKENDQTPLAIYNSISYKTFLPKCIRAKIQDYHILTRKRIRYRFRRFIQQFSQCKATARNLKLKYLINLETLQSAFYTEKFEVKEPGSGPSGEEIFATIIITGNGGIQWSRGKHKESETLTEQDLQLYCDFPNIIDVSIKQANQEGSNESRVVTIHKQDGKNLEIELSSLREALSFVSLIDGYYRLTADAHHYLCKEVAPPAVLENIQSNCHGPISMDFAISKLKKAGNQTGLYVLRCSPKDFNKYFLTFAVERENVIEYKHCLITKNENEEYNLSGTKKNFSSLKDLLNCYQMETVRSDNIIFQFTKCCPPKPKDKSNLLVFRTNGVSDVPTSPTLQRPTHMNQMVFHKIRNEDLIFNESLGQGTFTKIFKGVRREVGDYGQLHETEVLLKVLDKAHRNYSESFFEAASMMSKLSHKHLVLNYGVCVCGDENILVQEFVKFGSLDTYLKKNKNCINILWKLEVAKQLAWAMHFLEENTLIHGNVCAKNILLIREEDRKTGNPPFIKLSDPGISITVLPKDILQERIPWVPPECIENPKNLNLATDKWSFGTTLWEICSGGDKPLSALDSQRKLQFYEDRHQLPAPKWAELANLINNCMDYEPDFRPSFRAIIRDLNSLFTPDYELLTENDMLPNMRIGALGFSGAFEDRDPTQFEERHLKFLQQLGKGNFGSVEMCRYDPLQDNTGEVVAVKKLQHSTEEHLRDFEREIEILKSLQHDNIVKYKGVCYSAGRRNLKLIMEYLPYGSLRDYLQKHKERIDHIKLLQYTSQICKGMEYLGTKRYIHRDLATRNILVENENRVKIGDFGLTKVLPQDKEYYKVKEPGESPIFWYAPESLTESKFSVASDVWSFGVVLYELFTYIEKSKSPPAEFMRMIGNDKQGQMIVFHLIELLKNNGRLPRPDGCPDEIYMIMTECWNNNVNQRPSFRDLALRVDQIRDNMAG
Sequence of Homeodomain-interacting protein kinase 1 (Homo sapiens) (Q86Z02 whole entry, looked up): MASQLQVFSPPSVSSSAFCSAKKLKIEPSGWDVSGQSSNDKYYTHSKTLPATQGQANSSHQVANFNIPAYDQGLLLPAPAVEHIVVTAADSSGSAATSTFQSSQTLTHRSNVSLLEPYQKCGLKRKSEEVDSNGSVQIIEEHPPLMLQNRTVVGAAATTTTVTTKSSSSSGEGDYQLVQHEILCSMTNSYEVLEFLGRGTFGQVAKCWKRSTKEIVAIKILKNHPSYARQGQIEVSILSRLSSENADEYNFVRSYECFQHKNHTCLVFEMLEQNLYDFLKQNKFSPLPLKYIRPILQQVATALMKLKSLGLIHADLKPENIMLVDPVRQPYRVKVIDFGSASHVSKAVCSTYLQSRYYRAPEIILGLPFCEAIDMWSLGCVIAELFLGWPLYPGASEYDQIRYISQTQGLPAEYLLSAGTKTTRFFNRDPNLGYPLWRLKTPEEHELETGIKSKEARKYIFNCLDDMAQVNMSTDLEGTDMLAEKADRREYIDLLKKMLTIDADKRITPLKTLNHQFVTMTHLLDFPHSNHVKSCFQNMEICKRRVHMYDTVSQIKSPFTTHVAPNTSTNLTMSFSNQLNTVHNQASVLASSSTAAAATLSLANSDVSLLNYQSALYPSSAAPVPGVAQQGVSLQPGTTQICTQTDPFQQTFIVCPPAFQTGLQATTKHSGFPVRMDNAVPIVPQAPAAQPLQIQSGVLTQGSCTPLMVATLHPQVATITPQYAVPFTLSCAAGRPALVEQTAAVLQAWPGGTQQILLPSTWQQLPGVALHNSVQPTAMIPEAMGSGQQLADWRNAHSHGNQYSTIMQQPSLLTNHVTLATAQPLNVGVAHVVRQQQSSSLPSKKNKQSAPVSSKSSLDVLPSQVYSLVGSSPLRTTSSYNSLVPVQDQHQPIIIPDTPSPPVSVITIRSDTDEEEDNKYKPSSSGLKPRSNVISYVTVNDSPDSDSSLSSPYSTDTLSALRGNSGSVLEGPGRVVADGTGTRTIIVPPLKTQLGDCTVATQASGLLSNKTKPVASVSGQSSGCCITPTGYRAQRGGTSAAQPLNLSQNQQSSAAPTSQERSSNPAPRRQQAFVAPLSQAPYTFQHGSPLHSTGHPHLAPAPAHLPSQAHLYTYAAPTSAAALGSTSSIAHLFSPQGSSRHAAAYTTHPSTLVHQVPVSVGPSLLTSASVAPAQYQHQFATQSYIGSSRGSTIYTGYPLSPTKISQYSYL
Sequence of Serine/threonine-protein kinase PAK 2 (Homo sapiens) (Q13177 whole entry): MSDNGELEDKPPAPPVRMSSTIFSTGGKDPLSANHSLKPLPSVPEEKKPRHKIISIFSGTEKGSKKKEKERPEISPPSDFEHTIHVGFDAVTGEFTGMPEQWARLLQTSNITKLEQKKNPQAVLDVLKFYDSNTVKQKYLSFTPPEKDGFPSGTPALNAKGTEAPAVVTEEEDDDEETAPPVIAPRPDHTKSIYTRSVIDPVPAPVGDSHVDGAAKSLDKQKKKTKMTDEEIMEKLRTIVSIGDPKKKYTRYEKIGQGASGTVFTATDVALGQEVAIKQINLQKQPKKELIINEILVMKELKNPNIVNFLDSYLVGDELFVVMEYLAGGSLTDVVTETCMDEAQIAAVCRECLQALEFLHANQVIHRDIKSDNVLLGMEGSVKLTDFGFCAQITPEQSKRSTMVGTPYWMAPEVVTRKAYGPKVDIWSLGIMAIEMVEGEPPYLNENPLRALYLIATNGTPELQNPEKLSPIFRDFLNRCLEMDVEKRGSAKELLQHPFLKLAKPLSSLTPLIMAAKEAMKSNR
Sequence of Serine/threonine-protein kinase STK11 (Homo sapiens) (Q15831 whole entry): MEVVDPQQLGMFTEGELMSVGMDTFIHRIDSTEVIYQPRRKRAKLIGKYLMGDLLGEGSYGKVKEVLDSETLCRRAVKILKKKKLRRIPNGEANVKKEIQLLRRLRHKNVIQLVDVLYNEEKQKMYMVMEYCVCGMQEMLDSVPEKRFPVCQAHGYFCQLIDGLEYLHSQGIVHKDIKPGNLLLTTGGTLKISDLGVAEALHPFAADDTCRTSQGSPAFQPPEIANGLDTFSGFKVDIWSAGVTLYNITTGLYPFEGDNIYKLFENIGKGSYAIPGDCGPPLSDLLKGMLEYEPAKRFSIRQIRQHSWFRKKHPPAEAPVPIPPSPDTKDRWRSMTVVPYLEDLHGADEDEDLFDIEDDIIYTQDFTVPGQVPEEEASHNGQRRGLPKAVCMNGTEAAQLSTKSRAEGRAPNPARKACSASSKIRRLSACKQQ
Sequence of Muscle, skeletal receptor tyrosine-protein kinase (Homo sapiens) (O15146 whole entry): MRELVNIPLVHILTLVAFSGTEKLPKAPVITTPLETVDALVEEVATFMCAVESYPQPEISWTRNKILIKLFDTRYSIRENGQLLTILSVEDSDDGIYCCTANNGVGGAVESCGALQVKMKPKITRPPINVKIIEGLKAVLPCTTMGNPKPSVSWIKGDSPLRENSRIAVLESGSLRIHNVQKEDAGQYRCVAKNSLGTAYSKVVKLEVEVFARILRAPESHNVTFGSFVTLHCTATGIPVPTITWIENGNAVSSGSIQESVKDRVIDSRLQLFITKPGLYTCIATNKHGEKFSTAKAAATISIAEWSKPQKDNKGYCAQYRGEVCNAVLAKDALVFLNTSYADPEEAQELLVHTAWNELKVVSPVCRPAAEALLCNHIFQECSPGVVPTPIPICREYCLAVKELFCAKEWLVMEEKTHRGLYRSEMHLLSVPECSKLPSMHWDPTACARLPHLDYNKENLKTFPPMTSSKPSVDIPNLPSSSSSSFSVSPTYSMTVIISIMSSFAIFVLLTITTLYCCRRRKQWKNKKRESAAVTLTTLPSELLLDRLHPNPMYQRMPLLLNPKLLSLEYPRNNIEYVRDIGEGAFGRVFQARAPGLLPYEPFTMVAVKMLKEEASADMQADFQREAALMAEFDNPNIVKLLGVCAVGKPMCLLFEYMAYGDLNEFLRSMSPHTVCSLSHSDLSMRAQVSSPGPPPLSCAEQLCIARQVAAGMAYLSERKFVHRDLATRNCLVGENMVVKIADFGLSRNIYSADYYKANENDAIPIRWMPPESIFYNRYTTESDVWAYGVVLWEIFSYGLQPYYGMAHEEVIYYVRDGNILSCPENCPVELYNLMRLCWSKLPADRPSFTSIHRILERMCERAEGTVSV
Sequence of RAC-alpha serine/threonine-protein kinase (Homo sapiens) (P31749 whole entry): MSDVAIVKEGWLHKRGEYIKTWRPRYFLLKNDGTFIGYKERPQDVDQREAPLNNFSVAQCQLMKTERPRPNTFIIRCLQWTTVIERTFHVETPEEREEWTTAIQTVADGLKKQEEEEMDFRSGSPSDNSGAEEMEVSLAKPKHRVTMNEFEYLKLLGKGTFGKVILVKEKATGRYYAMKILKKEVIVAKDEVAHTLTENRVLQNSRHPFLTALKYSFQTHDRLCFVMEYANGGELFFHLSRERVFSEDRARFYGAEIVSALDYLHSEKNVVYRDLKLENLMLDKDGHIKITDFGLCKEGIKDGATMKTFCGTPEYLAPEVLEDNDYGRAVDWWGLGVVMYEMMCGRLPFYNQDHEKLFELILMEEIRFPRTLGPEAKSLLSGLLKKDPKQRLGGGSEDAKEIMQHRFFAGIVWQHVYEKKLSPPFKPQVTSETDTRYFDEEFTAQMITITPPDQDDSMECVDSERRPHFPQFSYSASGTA

## O=C(O)c1ccc(Nc2nc(-c3cccc([N+](=O)[O-])c3)cs2)cc1
[1]
  inhibition: Active
[2]
  Activity: 62%
[3]
  Activity: 83%
[4]
  Activity: 85%
[5]
  Activity: 85%
[6]
  Activity: 86%
[7]
  Activity: 87%
[8]
  Activity: 93%
[9]
  Activity: 97%
[10]
  Activity: 100%
[11]
  Activity: 100%
[12]
  Activity: 102%
[13]
  Activity: 104%
[14]
  Activity: 79%
